ERAP1 inh – blocks human ERAP1 aminopeptidase activity; Q9NZ08; recombinant ERAP1, Leu-AMC fluorescence, 60 min; inhibition, % at 10.7 µM; 0.15% of 340,000 active; AID 652197;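 active = mean replicate inhibition of at least 30%, or all replicates individually reaching that 30% level; inactive = mean below 30% and not every replicate reaching it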;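 note: 0% = neutral control wells and 100% = L-leucinethiol positive control wells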
MLL AF4-AF9 inh – blocks AF4 peptide binding to human AF9; P42568; AlphaScreen, biotin-AF4 peptide binding to FLAG-AF9; 0.47% of 350,000 active; inhibition, % at 10 µM;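 active = every replicate reaching a set inhibition limit, whatever the replicate mean, cut at about 25% in these data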;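 note: 0% = plate neutral control median and 100% = total signal loss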
Target sequence (P42568 whole entry, looked up): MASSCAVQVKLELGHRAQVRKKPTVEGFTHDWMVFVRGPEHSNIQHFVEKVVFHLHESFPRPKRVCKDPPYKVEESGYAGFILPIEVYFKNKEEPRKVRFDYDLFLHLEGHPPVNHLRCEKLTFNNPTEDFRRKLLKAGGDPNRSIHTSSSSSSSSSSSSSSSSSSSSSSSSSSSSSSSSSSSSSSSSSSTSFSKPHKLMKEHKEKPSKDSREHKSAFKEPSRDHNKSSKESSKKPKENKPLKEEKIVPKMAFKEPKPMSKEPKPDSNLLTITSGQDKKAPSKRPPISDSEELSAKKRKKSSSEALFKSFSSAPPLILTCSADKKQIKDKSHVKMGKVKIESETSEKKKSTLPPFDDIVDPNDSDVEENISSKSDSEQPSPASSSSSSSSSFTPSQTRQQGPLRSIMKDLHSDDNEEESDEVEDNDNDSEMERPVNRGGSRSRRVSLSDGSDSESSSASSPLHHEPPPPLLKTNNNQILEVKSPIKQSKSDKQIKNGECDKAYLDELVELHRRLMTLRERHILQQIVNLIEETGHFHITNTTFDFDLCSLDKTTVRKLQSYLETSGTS
S100A4 MyoIIA – S100A4-myosin IIA interaction inhibition; 0.14% of 360,000 active; inhibition, % at 10.7 µM; P26447; S100A4/TAMRA-MyoIIA peptide fluorescence polarization; AID 652163;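 active = mean inhibition of at least 70% across replicates, with every replicate also reaching that level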
Target sequence (P26447 whole entry, looked up): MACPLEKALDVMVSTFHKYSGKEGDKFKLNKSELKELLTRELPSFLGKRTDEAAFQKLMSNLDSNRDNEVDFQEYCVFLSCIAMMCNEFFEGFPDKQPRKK
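Test system: S100A4 monomer protein. Medium: HEPES buffer with Ca2+, pH 7.2. Reagent: fluorescent myosin IIA peptide, 5 nM. Compound dosing: single-point compound testing. Timing: 5 min between mix addition and reading. Benchmarks: DMSO neutral and TFP positive wells.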
Rtt109 HAT inh – blocks Candida albicans Rtt109/Vps75 acetyltransferase activity. Q5AAJ8. purified Rtt109/Vps75, ThioGlo CoA-SH fluorescence, 4 h. inhibition, % at 34.9 µM. 0.16% of 330,000 active. AID 540336;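 active = inhibition of at least 50% in every replicate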
miR122 inh – inhibitors of miR-122 in Huh7 cells | Huh7 miR-122 Renilla luciferase sensor, 48 h; neutral wells = 0, positive control = 100 | 0.3% of 340,000 active | AID 602342 | activation (reporter increase), % at 12.5 µM;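 active = mean replicate activation score at least 90 and every replicate individually at or above 90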;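 note: higher luciferase means less miR-122 activity so hits act as miR-122 inhibitors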
Active calls of the source: *; i = inactive; ? = inconclusive; . = not tested or not shown; [ ] = remark or other dose. Hits are enriched below; roughly 0.86% of the tested compounds scored in any of these assays.

SMILES | ERAP1 inh | MLL AF4-AF9 inh | S100A4 MyoIIA | Rtt109 HAT inh | miR122 inh
Cn1c(C(=O)N2CCOCC2)cc2c(=O)n3ccccc3nc21 | 57* | -1 | -6 | i | -3
CC(C)CC(=O)NC(=S)Nc1ccc(S(=O)(=O)NC(C)(C)C)cc1 | -5 | 0 | 14 | 55* | .
Cc1ccc(S(=O)(=O)Nc2ccc3c(c2)C(=O)N([C@@H](C)CO)C[C@@H](C)[C@H](CN(C)S(=O)(=O)c2ccc(F)cc2)OCCCC[C@@H](C)O3)cc1 | 0 | -2 | -8 | . | -7[16.7 µM]
C[C@@H]1CN([C@H](C)CO)C(=O)c2cc(C3=CCCC3)cnc2O[C@H]1CN(C)Cc1ccccn1 | 1 | -6 | -1 | . | -8[16.7 µM]
C[C@H](O)C#Cc1cnc2c(c1)C(=O)N([C@@H](C)CO)C[C@H](C)[C@H](CN(C)C(=O)CC1CC1)O2 | 2 | -1 | ? | . | -10[16.7 µM]
CCc1cccc(NS(=O)(=O)c2ccc3c(c2)N(C)CCO3)c1 | -2 | 8 | 4 | -6 | 172*
CCC(=O)Nc1ccc2c(c1)OC[C@H](C)N(C(=O)CC1CC1)C[C@H](C)[C@H](OC)CN(C)C2=O | 1 | -4 | 96* | . | 15[16.7 µM]
C/C(=N\NC(=O)c1ccccc1O)C1C(=O)c2ccccc2C1=O | . | . | . | ? | 119*
Cc1cccc(C)c1Nc1ncnc(N)c1[N+](=O)[O-] | 9 | 5 | -2 | 4 | -7
CC(C)NC(=O)N[C@@H]1CC[C@H](CCNS(=O)(=O)c2ccc(Cl)cc2)O[C@@H]1CO | -3 | 0 | -2 | . | .
CC(N)=Nc1ccc([N+](=O)[O-])cc1 | . | . | . | -1 | 4
COc1ccc2c3c([nH]c2c1)[C@H](CO)N(C(=O)c1ccccc1)CC31CCN(C(=O)c2cccc(F)c2)CC1 | 1 | -3 | -17 | . | .
CCC(CNc1cc(OC)cc2cccnc12)NC1CCCCC1 (stereo unspecified) | 4 | 56* | 140* | 3 | .
O=C(O)C[C@@H]1CC[C@H]2[C@@H](COC[C@H](O)CN2S(=O)(=O)c2ccc(F)cc2)O1 | 0 | -5 | 2 | . | -5[16.7 µM]
CCCCCCCCCCOC(=O)Cn1c(COc2ccccc2C)[n+](C)c2ccccc21 | 33* | . | -5 | -4 | .
O=C(O)c1cccc(-n2sc3ccccc3c2=O)c1 | 90* | -22 | -5 | 178* | 1
O=C1C(NS(=O)(=O)c2ccc(Cl)cc2)=C(N2CCCCC2)C(=O)c2ccccc21 | 0 | 40* | -3 | 0 | .
Cc1cccc(C2c3[nH]c4ccccc4c3CCN2Cc2cccn2-c2ncccn2)c1 (stereo unspecified) | -3 | 31* | -5 | 1 | .
CCCNC(=O)C[C@H]1CC[C@@H]2[C@H](COc3ccc(NC(=O)NCCC)cc3C(=O)N2C)O1 | 2 | -1 | -11 | . | .
O=C(NCc1ccncn1)[C@H]1[C@H](CO)[C@H]2Cn3c(ccc(-c4cccc(F)c4)c3=O)[C@H]2N1CC1CC1 | 0 | 11 | -1 | . | 4[16.7 µM]
OC(c1ccc(F)cc1)c1ncc(-c2ccccc2F)[nH]1 (stereo unspecified) | 7 | 5 | -4 | . | 146*
CCCCCCn1c2c(c(=N)c3c1CCC3)CCC2 | . | . | . | 1 | -17
C[C@H](CO)N1C[C@H](C)[C@@H](CN(C)S(C)(=O)=O)Oc2cc(C#Cc3ccccc3)ccc2S1(=O)=O | 3 | -5 | -2 | . | 130*[16.7 µM]
CCCCN(C/C=C/c1ccccc1OC)Cc1ccccc1 | -1 | 8 | -9 | 64* | 7
CO[C@H]1CN(C)C(=O)c2ccc(NS(=O)(=O)c3ccccc3C)cc2OC[C@H](C)NC[C@@H]1C | 4 | -4 | 7 | . | .
SMILES | ERAP1 inh | MLL AF4-AF9 inh | S100A4 MyoIIA | Rtt109 HAT inh | miR122 inh
CC(=O)N1[C@@H]2c3ccc(/C=C/c4ccccc4)c(=O)n3C[C@H]1[C@H](CO)[C@H]2C(=O)N(C)C | 91* | -1 | 1 | . | .
CCCNC(=O)N(C)C[C@H]1Oc2ncc(-c3ccncc3)cc2C(=O)N([C@H](C)CO)C[C@@H]1C | -2 | -3 | 12 | . | 3[16.7 µM]
S=C1NC2(CCCCC2)Cc2ccccc21 | . | . | . | 51* | -2
CCOc1ccc(NS(=O)(=O)c2cc(NC(=O)C3CC3)ccc2C)cc1Br | 1 | -2 | -6 | -23 | 140*
COc1ccc(S(=O)(=O)Nc2cccc3c2O[C@@H](CN(C)S(=O)(=O)c2c(C)noc2C)[C@H](C)CN([C@@H](C)CO)C3=O)cc1 | 0 | -4 | 127* | . | 8[16.7 µM]
CCc1c(C(=O)NC2CCCCC2)[nH]c(C)c1C(C)=O | . | . | . | 2 | 212*
Cc1ccc(-n2nnc(-c3nccs3)n2)cc1 | . | -4 | 0 | -15 | 100*
CCN(CC)S(=O)(=O)c1ccc(-n2cnnn2)c(C)c1 | . | . | . | 3 | 4
CN(C)S(=O)(=O)c1cccc(-c2csc(=Nc3ccccc3)n2CCCN2CCOCC2)c1 | 2 | 32* | -3 | -2 | .
O=C(C[C@@H]1CC[C@@H]2[C@H](COC[C@H](O)CN2Cc2cc(F)cc(F)c2)O1)NCc1cccc(F)c1 | 0 | -2 | 10 | . | 9[16.7 µM]
C[C@@H]1CN([C@H](C)CO)C(=O)c2cc(NS(=O)(=O)c3ccc(Cl)cc3)ccc2O[C@@H](C)CCCCO[C@H]1CN(C)Cc1ccc(Cl)c(Cl)c1 | -3 | 3 | 102* | . | 5[16.7 µM]
COC(=O)c1ccc(N2CCc3ccccc32)c([N+](=O)[O-])c1 | -1 | 33* | 3 | 11 | -8
COc1cccc(C(=O)N2C[C@H]3[C@@H](c4ccccc42)[C@@H](CO)N3Cc2ccccc2Cl)c1 | . | . | . | . | 7[16.7 µM]
CC1(c2nnc(-c3ccncc3)o2)CC(c2ccc(F)cc2)=NO1 (stereo unspecified) | 0 | 34* | -1 | 0 | -15
Cc1noc(C)c1NC(=O)Nc1ccc2c(c1)C(=O)N([C@H](C)CO)C[C@@H](C)[C@@H](CN(C)C(=O)Nc1ccc(C(F)(F)F)cc1)O2 | -3 | 1 | -10 | . | -6[16.7 µM]
Cc1cccc(C)c1C(O)c1ncc(-c2cccc3ccccc23)[nH]1 (stereo unspecified) | -2 | 11 | -2 | . | -3
C[C@@H]1CN([C@@H](C)CO)C(=O)c2cc(/C=C/c3ccccc3)cnc2O[C@H]1CN(C)S(=O)(=O)c1cccs1 | 0 | 0 | 94* | . | .
CCOCCCNC(=O)Cn1nc(-c2ccccc2)ccc1=O | 2 | 51* | -9 | -23 | 1
O=c1c2ccccc2nc(/C=C/c2cccnc2)n1CCc1ccccc1 | 0 | 20 | 18 | 14 | -2
COc1ccc(-n2c(C)cc(C=O)c2C)cc1Cl | . | . | . | -6 | 0
COc1ccc(-c2cc(C)no2)cc1S(=O)(=O)NCC(C)c1ccccc1 (stereo unspecified) | -2 | -7 | -30 | 6 | 148*
CC1CCN(C(C(=O)Nc2ccc3c(c2)OCO3)c2ccccc2)CC1 (stereo unspecified) | -4 | 52* | -1 | 18 | 15
C[C@@H]1CN([C@@H](C)CO)S(=O)(=O)c2ccc(-c3cncnc3)cc2O[C@H]1CN(C)C(=O)C1CC1 | . | . | . | . | 0[16.7 µM]

Compound activity (PubChem BioAssay)
